# Only some compounds are listed: those with a hit (about 1.7% of all), similar ones and a draw of the others.
# SR-BI DiI inh – inhibitors of SR-BI mediated HDL lipid uptake, primary screen, ldlA[mSR-BI] cells, fluorescence, single point; 320,000 compounds, 0.96% hits; ldlA[mSR-BI] CHO cells, DiI-HDL uptake fluorescence, 3 h; AID 488896, 2010; Scavenger receptor class B member 1 (Mus musculus), Q61009; inhibition, % at 12.5 µM;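 active = mean replicate inhibition of at least 70% and a set share of replicates each scoring 70 or more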
# Vif inh – HIV Vif self-association inhibitors, primary screen, imaging, HEK293T, single point | HEK293T cells, Vif self-association by quenched fluorescence, 24 h | inhibition, % at 7.49 µM | 340,000 compounds, 0.35% hits; in the data active = inhibition above about 50%, passing the limit was not always enough
# V-ATPase pHluor – regulators of yeast V-ATPase proton pumping, primary screen, pHLuorin cytosolic pH fluorescence; response, % at 10 µM; 350,000 compounds, 0.37% hits; S. cerevisiae; AID 504577, 2011; in the data active = response mostly above about 7.3%, no sharp cut-off; inactive = mostly below about 5.4%; note: actives read high
# NTR1 ag – agonists of human NTR1, primary screen, imaging, U2OS cells, beta-arrestin-GFP, high content; NTR1-U2OS beta-arrestin-GFP spot imaging, agonist mode; activation, % at 20 µM; 330,000 compounds, 0.17% hits;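 active = activation at or above 40% of the spot to cytoplasm intensity ratio, with at least 20 cells analyzed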
# Target sequence (P30989 whole entry, looked up): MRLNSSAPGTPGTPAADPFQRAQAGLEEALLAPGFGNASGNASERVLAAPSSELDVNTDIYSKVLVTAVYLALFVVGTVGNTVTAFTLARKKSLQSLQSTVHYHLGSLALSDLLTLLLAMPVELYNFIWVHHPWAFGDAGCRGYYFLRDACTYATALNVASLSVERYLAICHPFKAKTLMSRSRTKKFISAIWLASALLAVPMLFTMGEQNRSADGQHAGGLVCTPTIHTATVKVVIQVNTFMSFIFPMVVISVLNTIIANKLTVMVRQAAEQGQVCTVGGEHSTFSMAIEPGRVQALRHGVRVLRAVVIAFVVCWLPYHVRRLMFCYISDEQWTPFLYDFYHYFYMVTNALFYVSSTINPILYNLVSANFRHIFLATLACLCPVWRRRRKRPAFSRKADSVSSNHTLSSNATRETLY
# CaV13 ICDI inh – Disruptors of the CACNA1D IQ motif to Ca2+-dependent inactivation inhibitor domain association, primary screening, Förster resonance energy transfer in intact living …. 340,000 compounds, 0.098% hits. HEK cells, CFP/YFP FRET ICDI-IQ, plate reader, 10 min; percent FRET-ratio fall versus neutral wells. inhibition, % at 12.3 µM;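 active = mean replicate inhibition of at least 30% and at least 1% of replicates passing that level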
# SR-BI DiI-HDL act – activators of SR-BI mediated DiI-HDL uptake, primary screen, ldlA[mSR-BI] CHO cells, DiI fluorescence; 3 h; 100 = double the neutral-control signal; activation, % at 12.5 µM; 320,000 compounds, 0.096% hits;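 active = mean replicate activation of at least 60% and every replicate at or above 60%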
#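 System: CHO ldlA[mSR-BI] cells / Medium: HEPES-buffered (25 mM, pH 7.4) F12 plus 0.5% BSA / Probe or stimulus: labelled HDL, 10 µg/mL / Doses: single compound concentration, delivered by pin transfer / Schedule: 3 h, 37 °C / Measured by: DiI fluorescence, bottom read / Measure: cell-associated DiI fluorescence as measure of HDL uptake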
# VATPase regulator – yeast V-ATPase proton pumping modulators, confirmation, S. cerevisiae, pH-sensitive GFP, second cherry-pick; response, % at 10 µM; S. cerevisiae pHLuorin cytosolic pH, V-ATPase proton transport; AID 602197, 2012; 980 compounds, 2% hits; shares compounds with V-ATPase pHluor; in the data active = response above about 24%
# Hits are given with their value; . = inactive; / = no result given.
SMILES,SR-BI DiI inh,Vif inh,V-ATPase pHluor,NTR1 ag,CaV13 ICDI inh,SR-BI DiI-HDL act,VATPase regulator
O=S1(=O)N[C@H](c2ccccc2)COc2cc(Br)ccc21,/,/,/,/,.,/,/
COc1cccc(NC(=O)C(OC(=O)/C=C/c2ccc3c(c2)OCO3)c2ccccc2)c1 (stereo not given),.,.,10.8,.,.,.,.
O=C(N/N=C/c1cccc([N+](=O)[O-])c1)c1ccc(CN2CCOCC2)cc1,.,.,13.8,.,.,.,.
N#CC1=C(N)N(c2ccccc2)C2=C(C(=O)CCC2)C1c1ccsc1 (stereo not given),.,.,10,.,.,.,.
CN1CCn2cnc(C(=O)N3CCN(c4ccccc4)CC3)c2C1=O,/,.,.,/,.,/,/
c1ccc(CSC2=NCCCN2)cc1,.,.,.,.,.,.,.
FC(F)(F)c1cc(C(F)(F)F)n2nc(-c3sccc3-n3cccc3)cc2n1,.,.,11.9,.,.,.,.
COc1cc(/C=N/NC(=O)CN2CCCCC2)ccc1OCc1ccccc1,.,.,9.6,.,.,.,.
CC(C)C(OC(=O)c1ccc(Cl)nc1)C(=O)NC1CCCCC1 (stereo not given),/,.,.,.,.,/,/
CCOC(=O)c1c(C)[nH]c(C(=O)C(C)OC(=O)c2cnc(C)cn2)c1C (stereo not given),.,.,.,.,.,.,/
CCOC(=O)c1c(NC(=O)COC(=O)CCNS(=O)(=O)c2ccccc2)sc(C(=O)NC)c1C,.,.,9.8,/,.,.,.
Cc1cc(C)n(S(=O)(=O)c2ccc3oc(=O)ccc3c2)n1,.,.,.,.,.,.,/
Oc1ccc(C[C@H]2CNC(=S)N2CC2CCCN2C[C@H](Cc2ccc(O)cc2)N2C[C@H](Cc3ccccc3)N(CC3CCCCC3)C2=S)cc1 (stereo not given in full),/,.,.,/,.,/,/
O=C(O)/C=C(/c1ccccc1)C(F)(F)F,.,.,.,/,.,.,/
C[C@H]1CN([C@@H](C)CO)S(=O)(=O)c2ccc(Br)cc2O[C@@H]1CN(C)C(=O)C1CCOCC1,/,.,.,/,.,/,/
O=C1CCC(CCC(=O)N2CCCC(C(=O)c3cccc(C(F)(F)F)c3)C2)=NN1 (stereo not given),.,.,.,.,.,.,/
Cc1c(-n2c(SCC(=O)O)nnc2-c2ccccc2Br)c(=O)n(-c2ccccc2)n1C,/,.,7.1,.,.,/,.
Cn1cc(C(=O)N/N=C/C2=C(N3CCOCC3)C(=C/c3ccc([N+](=O)[O-])cc3)/CC2)ccc1=O,/,.,.,.,.,/,/
Cc1c(CCOC(=O)C23CC4CC(CC(C4)C2)C3)sc[n+]1Cc1ccccc1,.,.,.,.,.,.,/
N#Cc1ccc(OCCCN2CCC(C(O)(c3ccccc3)c3ccccc3)CC2)cc1,/,/,/,/,.,/,/
COc1ccc(NS(=O)(=O)c2ccc3oc(=O)c4[nH]c(=O)c(=O)n(C)c4c3c2)cc1,.,.,.,.,.,.,/
Cc1ccc(/C=N/NC(=O)Nc2ccccc2)o1,.,.,37.8,.,.,.,.
O=C1c2ccccc2C(Nc2ccc(S(=O)(=O)N3CCCCCC3)cc2)N1c1ccccn1 (stereo not given),.,/,.,.,.,.,/
O=C(CSc1nnc(NC2CC2)s1)NN1C(=O)NC2(CCCCC2)C1=O,.,.,.,.,.,.,/
COc1ccc(-c2nn(C)c(=O)c3ccccc23)cc1NC(=O)Cn1nc(C)c2ccccc2c1=O,.,.,9.9,.,.,.,.
SMILES,SR-BI DiI inh,Vif inh,V-ATPase pHluor,NTR1 ag,CaV13 ICDI inh,SR-BI DiI-HDL act,VATPase regulator
CNC(=O)COC(=O)c1ccc(NC(=O)CC#N)cc1,.,.,.,.,.,.,/
Cc1c(Br)c([N+](=O)[O-])nn1CC(=O)Nc1ccc2nc3n(c(=O)c2c1)CCCC3,.,.,.,.,.,.,/
c1ccc(Cn2nnnc2CN2CCN(Cc3ccc4c(c3)OCO4)CC2)cc1,.,.,6.8,.,.,.,.
CSc1nnc(-c2ccccc2)o1,.,.,.,.,.,.,.
CC(C)(C)CNC(=O)c1ccc2c(c1)S(=O)(=O)c1cc(Cl)ccc1C2=O,.,.,.,.,.,.,/
CCOc1cc(CNCCO)c(Cl)cc1OCC(=O)NCCc1ccccc1,.,.,.,.,.,.,/
O=C(C1COc2ccccc2O1)N1CCN(c2ccc(C(F)(F)F)cn2)CC1 (stereo not given),.,.,.,.,.,.,/
Cc1cc(NC(=O)c2cc(-c3ccc(Br)cc3)on2)no1,.,.,10,.,.,.,.
COn1c(SCc2cccc(Cl)c2)nc2ccccc2c1=O,.,.,15.1,.,.,.,.
COc1cc(OC)c(NC(=O)c2sc3ncn(CC(=O)N4CCOCC4)c(=O)c3c2C)cc1Cl,.,.,6.4,.,.,.,.
COC(=O)[C@]12C[C@H](CC(=O)N3CCSCC3)C(=O)N(Cc3ccc4c(c3)OCO4)C1=C[C@H](COCc1ccccc1)O[C@@H]2C,/,/,/,/,.,/,/
CCOc1ccc(-c2noc(CCCC(=O)NC3CCCCC3)n2)cc1OC,/,.,.,.,.,/,/
CC1Cc2ccccc2N1S(=O)(=O)c1cccc(C(=O)NCCCn2ccnc2)c1 (stereo not given),.,.,10,.,.,.,.
CCCCOC(=O)c1ccc(NC(=O)c2c(N)n(C)c(=O)[nH]c2=O)cc1,/,/,/,.,.,/,/
O=C(CCl)N1CCN(C(=O)C2COc3ccccc3O2)CC1 (stereo not given),.,.,14,.,.,.,.
Cc1nc(-c2ccc(Cl)cc2)sc1C1(C)CC(c2cccc(F)c2)=NO1 (stereo not given),.,.,.,.,.,.,/
Cc1nc2ccc(S(=O)(=O)Nc3cccc(-c4nc5cccnc5s4)c3)cc2s1,.,.,.,.,.,.,/
CCCn1c(SCc2cc(=O)oc3ccc4ccccc4c23)n[nH]c1=O,.,.,.,.,.,.,/
Cc1ccc(Oc2nccc(-c3ccc(Cl)cc3)n2)cc1,.,.,.,.,/,.,/
CN(C(=O)c1cccc(NC(=O)Cc2ccc(NC(=O)C3CCN(C(=O)CCc4ccccc4)CC3)cc2)c1)C1CCCC1,/,/,/,/,.,/,/
O=C(NC1CCCCC1)c1c(O)nc2sccn2c1=O,.,.,12,.,.,.,28
CCn1cc(C(=O)O)c(=O)c2cc(F)c(N3CCN(C(=S)NC(=O)c4ccccc4Br)CC3)cc21,/,.,.,.,.,/,/
NNC(=O)CNc1ccccc1Cl,.,.,8.4,.,.,.,.
COc1cccc(CNC(=O)[C@H]2CCCN2C(=O)[C@H]2CCCN2C(=O)c2ccccc2C(F)(F)F)c1,/,/,/,/,.,/,/
CCOc1ncccc1C(=O)OCc1nnc(-c2ccccc2)o1,.,.,.,.,.,.,/
CCCCCCOC(=O)C[N+](C)(C)CCOC1CC2CCC1(C)C2(C)C (stereo not given),.,.,11.9,40.2,.,.,.
CCc1ccc(NC(=O)c2cc(C)on2)cc1,.,.,.,.,.,.,/

# Screening data from PubChem.
